ChEMBL document CHEMBL1143182, “Design and synthesis of DPP-IV inhibitors lacking the electrophilic nitrile group” (Bioorg Med Chem, 2008)
Active and inactive are the calls of the source. The rule behind the calls is not given here.

What was measured:
Rattus norvegicus [1] = experiment: Inhibition of DPP4 in Sprague-Dawley rat plasma at 3 mg/kg, po after 30 mins; type: functional; details: 0.5 h
Rattus norvegicus [2] = organism: Rattus norvegicus; experiment: Reduction in plasma glucose level in Sprague-Dawley rat by oral glucose tolerance test; type: functional, organism-based
Procedure, shortened: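 Male SD rats (400–460 g) fasted at least 20 h, dosed orally with 0.1, 0.3 or 1 mg/kg in 0.5% methyl cellulose (vehicle control) at −30 min. Oral glucose 1 g/kg at 0 min. Tail-vein blood at −5, 5, 10, 15, 30, 60, 120 min; plasma glucose by glucose oxidase peroxidase dye method.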

Dipeptidyl peptidase 4 = Dipeptidyl peptidase 4 (Rattus norvegicus, UniProt P14740); experiment: Inhibition of DPP4 in rat plasma by fluorescence assay; type: cell-free
Dipeptidyl peptidase 4, sequence (P14740 whole entry): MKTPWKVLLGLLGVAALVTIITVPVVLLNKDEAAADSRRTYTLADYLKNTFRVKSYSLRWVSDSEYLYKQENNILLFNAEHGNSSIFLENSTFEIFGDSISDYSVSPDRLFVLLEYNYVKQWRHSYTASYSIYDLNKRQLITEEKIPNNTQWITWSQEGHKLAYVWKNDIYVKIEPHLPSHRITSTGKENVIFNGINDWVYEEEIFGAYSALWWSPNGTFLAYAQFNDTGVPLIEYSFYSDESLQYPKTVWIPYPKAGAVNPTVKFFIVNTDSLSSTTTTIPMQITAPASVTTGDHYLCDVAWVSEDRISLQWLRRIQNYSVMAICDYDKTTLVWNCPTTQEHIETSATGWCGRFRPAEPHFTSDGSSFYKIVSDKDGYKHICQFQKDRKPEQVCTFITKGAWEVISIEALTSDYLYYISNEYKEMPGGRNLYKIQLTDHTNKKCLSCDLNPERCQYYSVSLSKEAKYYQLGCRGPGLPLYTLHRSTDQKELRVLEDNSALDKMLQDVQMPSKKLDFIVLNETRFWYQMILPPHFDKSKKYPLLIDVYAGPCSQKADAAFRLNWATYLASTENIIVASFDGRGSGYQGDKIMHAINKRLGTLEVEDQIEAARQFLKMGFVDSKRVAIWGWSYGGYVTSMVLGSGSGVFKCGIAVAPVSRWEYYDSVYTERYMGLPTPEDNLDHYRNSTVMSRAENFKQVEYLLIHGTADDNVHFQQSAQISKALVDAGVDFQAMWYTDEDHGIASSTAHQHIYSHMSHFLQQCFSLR

Rattus norvegicus [3] = experiment: Inhibition of DPP4 in Sprague-Dawley rat plasma at 3 mg/kg, po after 9 hrs; type: functional

Structure (SMILES)	inhibition in vivo at 3 mg/kg (Rattus norvegicus [1]) [%]	Activity (Rattus norvegicus [2])	IC50 (Dipeptidyl peptidase 4) [nM]	inhibition in vivo at 3 mg/kg (Rattus norvegicus [3]) [%]
Cc1nsc(N2CCN(C(=O)[C@H]3C[C@@H](C(=O)N4CCSC4)N[C@H]3C)CC2)n1	95	Active	60	72
CCc1nsc(N2CCN(C(=O)[C@@H]3CN[C@H](C(=O)N4CCCC4)C3)CC2)n1	80		120	47
O=C([C@@H]1CN[C@H](C(=O)N2CCCC2)C1)N1CCN(c2nc(-c3ccccc3)ns2)CC1	64		150	11
Cc1ncc(N2CCN(C(=O)[C@@H]3CN[C@H](C(=O)N4CCCC4)C3)CC2)s1			340	
O=C([C@@H]1CN[C@H](C(=O)N2CCCC2)C1)N1CCN(c2ncns2)CC1	85		45	56
Cc1nc(N2CCN(C(=O)[C@@H]3CN[C@H](C(=O)N4CCCC4)C3)CC2)no1			960	
O=C([C@@H]1CN[C@H](C(=O)N2CCCC2)C1)N1CCN(c2nc(C(F)(F)F)ns2)CC1	91		140	54
COCc1nsc(N2CCN(C(=O)[C@@H]3CN[C@H](C(=O)N4CCCC4)C3)CC2)n1	52		49	41
Cc1nsc(N2CCCN(C(=O)[C@@H]3CN[C@H](C(=O)N4CCCC4)C3)CC2)n1			760	
CCCc1nsc(N2CCN(C(=O)[C@@H]3CN[C@H](C(=O)N4CCCC4)C3)CC2)n1	81		110	48
Cc1nsc(N2CCN(C(=O)[C@@H]3CN[C@H](C(=O)N4CCCC4)C3)CC2)n1	84		58	53
Cc1cnc(N2CCN(C(=O)[C@@H]3CN[C@H](C(=O)N4CCCC4)C3)CC2)s1			320	
Cc1nc(N2CCN(C(=O)[C@@H]3CN[C@H](C(=O)N4CCCC4)C3)CC2)sc1C			510	
CC(C)c1nsc(N2CCN(C(=O)[C@@H]3CN[C@H](C(=O)N4CCCC4)C3)CC2)n1	85		190	43
Cc1nsc(N2CCN(C(=O)[C@H]3C[C@@H](C(=O)N4CCCC4)N[C@H]3C)CC2)n1	89		69	74
Cc1nsc(C2CCN(C(=O)[C@@H]3CN[C@H](C(=O)N4CCCC4)C3)CC2)n1			450	
Cc1cc(N2CCN(C(=O)[C@@H]3CN[C@H](C(=O)N4CCCC4)C3)CC2)sn1			240	
Cc1nsc(N2CCN(C(=O)[C@@H]3CN[C@H](C(=O)N4CCSC4)C3)CC2)n1	91		76	75
